Tests used:
Bacillus subtilis = assay: Antimicrobial activity against Bacillus subtilis MTCC121 assessed as zone diameter at 100 ug/ml after 24 hrs incubation by agar diffusion as say cup method; assay type: functional; conditions: MTCC121, 24 h, read-out: DIZ
Summary of the method: (§1)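 Agar cup diffusion on nutrient agar plates. Solidified plates were spread with 0.1% cell suspension (10^6 CFU/mL) of the test organism and held 15 min, then 6 mm wells were cut. Samples at 100 µg/mL in DMSO went into the wells, and plates were incubated 24 h at 30–35 °C. Inhibition zone diameter was measured in mm by digital vernier caliper. Triplicate parallel sets gave mean ± standard deviation, compared by ANOVA with Tukey test (P < 0.01).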

Staphylococcus aureus = assay: Antimicrobial activity against Staphylococcus aureus MTCC1430 assessed as zone diameter at 100 ug/ml after 24 hrs incubation by agar diffusion as say cup method; assay type: functional; conditions: MTCC1430, 24 h, read-out: DIZ; summary of the method: as §1
Escherichia coli = assay: Antimicrobial activity against Escherichia coli MTCC1610 assessed as zone diameter at 100 ug/ml after 24 hrs incubation by agar diffusion as say cup method; assay type: functional; conditions: MTCC1610, 24 h, read-out: DIZ; summary of the method: as §1
Pseudomonas aeruginosa = assay: Antimicrobial activity against Pseudomonas aeruginosa MTCC424 assessed as zone diameter at 100 ug/ml after 24 hrs incubation by agar diffusion as say cup method; assay type: functional; conditions: MTCC424, 24 h, read-out: DIZ; summary of the method: as §1
Candida albicans = assay: Antimicrobial activity against Candida albicans MTCC227 assessed as zone diameter at 100 ug/ml after 24 hrs incubation by agar diffusion as say cup method; assay type: functional; conditions: MTCC227, 24 h, read-out: DIZ; summary of the method: as §1
Cicer arietinum [1] = assay: Toxicity in gram seed germination assessed as seedling fresh weight; assay type: organism-based; conditions: in vivo
Pisum sativum [2] = assay: Toxicity in pea seed germination assessed as seedling fresh weight; assay type: organism-based; conditions: lathyrus oleraceus, in vivo
Vigna mungo = assay: Toxicity in mung seed germination assessed as seedling fresh weight; assay type: organism-based; conditions: in vivo
Cicer arietinum [3] = assay: Toxicity in gram seed germination assessed as seedling length; assay type: organism-based; conditions: in vivo
Pisum sativum [4] = assay: Toxicity in pea seed germination assessed as seedling length; assay type: organism-based; conditions: lathyrus oleraceus, in vivo

CCOP(=O)(OCC)[Se]c1ccccc1
zone of inhibition at 100 µg/mL (Bacillus subtilis): 31.6 mm
zone of inhibition at 100 µg/mL (Staphylococcus aureus): 30.2 mm
zone of inhibition at 100 µg/mL (Escherichia coli): 24.3 mm
zone of inhibition at 100 µg/mL (Pseudomonas aeruginosa): 32.1 mm
zone of inhibition at 100 µg/mL (Candida albicans): 34 mm
Activity (Cicer arietinum [1]): Non-toxic
Activity (Pisum sativum [2]): Non-toxic
Activity (Vigna mungo): Non-toxic
Activity (Cicer arietinum [3]): Non-toxic
Activity (Pisum sativum [4]): Non-toxic

COP(=O)(OC)[Se]c1ccccc1
zone of inhibition at 100 µg/mL (Bacillus subtilis): 22.1 mm
zone of inhibition at 100 µg/mL (Staphylococcus aureus): 28.4 mm
zone of inhibition at 100 µg/mL (Escherichia coli): 22.5 mm
zone of inhibition at 100 µg/mL (Pseudomonas aeruginosa): 25.6 mm
zone of inhibition at 100 µg/mL (Candida albicans): 28.3 mm

O=P(OCc1ccccc1)(OCc1ccccc1)[Se]c1ccccc1
zone of inhibition at 100 µg/mL (Bacillus subtilis): 23.4 mm
zone of inhibition at 100 µg/mL (Staphylococcus aureus): 20.3 mm
zone of inhibition at 100 µg/mL (Escherichia coli): 27.3 mm
zone of inhibition at 100 µg/mL (Pseudomonas aeruginosa): 24.3 mm
zone of inhibition at 100 µg/mL (Candida albicans): 25.9 mm

CC(C)OP(=O)(OC(C)C)[Se]c1ccccc1
zone of inhibition at 100 µg/mL (Bacillus subtilis): 33.1 mm
zone of inhibition at 100 µg/mL (Staphylococcus aureus): 30.5 mm
zone of inhibition at 100 µg/mL (Escherichia coli): 35.1 mm
zone of inhibition at 100 µg/mL (Pseudomonas aeruginosa): 33.4 mm
zone of inhibition at 100 µg/mL (Candida albicans): 38.6 mm
Activity (Cicer arietinum [1]): Non-toxic
Activity (Pisum sativum [2]): Non-toxic
Activity (Vigna mungo): Non-toxic
Activity (Cicer arietinum [3]): Non-toxic
Activity (Pisum sativum [4]): Non-toxic

CCOP(=O)(OCC)Sc1ccccc1
zone of inhibition at 100 µg/mL (Bacillus subtilis): 20.6 mm
zone of inhibition at 100 µg/mL (Staphylococcus aureus): 22.5 mm
zone of inhibition at 100 µg/mL (Escherichia coli): 21 mm
zone of inhibition at 100 µg/mL (Pseudomonas aeruginosa): 23.6 mm
zone of inhibition at 100 µg/mL (Candida albicans): 26.4 mm
Activity (Cicer arietinum [1]): Non-toxic
Activity (Pisum sativum [2]): Non-toxic
Activity (Vigna mungo): Non-toxic
Activity (Cicer arietinum [3]): Non-toxic
Activity (Pisum sativum [4]): Non-toxic

O=P(OCc1ccccc1)(OCc1ccccc1)Sc1ccccc1
zone of inhibition at 100 µg/mL (Bacillus subtilis): 19.8 mm
zone of inhibition at 100 µg/mL (Staphylococcus aureus): 25.1 mm
zone of inhibition at 100 µg/mL (Escherichia coli): 22.9 mm
zone of inhibition at 100 µg/mL (Pseudomonas aeruginosa): 25.4 mm
zone of inhibition at 100 µg/mL (Candida albicans): 28.1 mm

O=C(N[C@H](CO)[C@H](O)c1ccc([N+](=O)[O-])cc1)C(Cl)Cl [CHLORAMPHENICOL]
zone of inhibition at 100 µg/mL (Bacillus subtilis): 33.4 mm
zone of inhibition at 100 µg/mL (Staphylococcus aureus): 30.9 mm
zone of inhibition at 100 µg/mL (Escherichia coli): 35 mm
zone of inhibition at 100 µg/mL (Pseudomonas aeruginosa): 33.6 mm

— ChEMBL document CHEMBL3259574, “Environmentally benign synthesis and antimicrobial study of novel chalcogenophosphates” (Bioorg Med Chem Lett, 2014)
